Source: ChEMBL document CHEMBL3751698, “5,7-Disubstituted-[1,2,4]triazolo[1,5-a][1,3,5]triazines as pharmacological tools to explore the antagonist selectivity profiles toward adenosine receptors” (Eur J Med Chem, 2016)
pIC50, pKi: −log10 of the molar value.

Assays:
Homo sapiens [1] = species on record: Homo sapiens; experiment: Selectivity index, ratio of Ki for human A1 adenosine receptor to Ki for human A2A adenosine receptor
Adenosine receptor A3 = biological target: T1, Adenosine receptor A3 (Homo sapiens, UniProt P0DMS8); experiment: Displacement of [3H]HEMADO from human A3 adenosine receptor expressed in CHO cell membranes
T1 sequence (P0DMS8 whole entry): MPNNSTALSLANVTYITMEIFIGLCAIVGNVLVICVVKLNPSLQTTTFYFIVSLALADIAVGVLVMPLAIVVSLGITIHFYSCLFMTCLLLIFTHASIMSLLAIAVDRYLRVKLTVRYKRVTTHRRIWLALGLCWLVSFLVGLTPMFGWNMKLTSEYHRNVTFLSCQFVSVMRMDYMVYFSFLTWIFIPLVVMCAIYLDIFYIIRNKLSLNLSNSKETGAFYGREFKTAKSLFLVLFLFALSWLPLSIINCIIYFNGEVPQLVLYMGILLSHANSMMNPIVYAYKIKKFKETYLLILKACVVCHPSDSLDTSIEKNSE
In short: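 Two-step centrifugation (1,000 x g, then 100,000 x g) of stably transfected CHO cells gave the membranes. Displacement of 1 nM [3H]HEMADO; nonspecific binding taken with 100 µM R-PIA. Ki computed from competition data.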

Adenosine receptor A2a = Adenosine receptor A2a (Homo sapiens, UniProt P29274); experiment: Displacement of [3H]NECA from human A2A adenosine receptor expressed in CHO cell membranes
In short: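 Crude membranes from stably transfected CHO cells, prepared by a two-step spin (1,000 x g, then 100,000 x g). Competition with 10 nM [3H]NECA, with nonspecific binding measured in presence of 100 µM R-PIA. Ki derived from competition experiments.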

Homo sapiens [2] = species on record: Homo sapiens; experiment: Selectivity index, ratio of Ki for human A3 adenosine receptor to Ki for human A2A adenosine receptor
Adenosine receptor A2b = biological target: T2, Adenosine receptor A2b (Homo sapiens, UniProt P29275); experiment: Antagonist activity at human A2B adenosine receptor expressed in CHO cell membranes assessed as inhibition of NECA stimulated adenylyl cyclase activity; assay type: functional, cell-based
T2 sequence (P29275 whole entry): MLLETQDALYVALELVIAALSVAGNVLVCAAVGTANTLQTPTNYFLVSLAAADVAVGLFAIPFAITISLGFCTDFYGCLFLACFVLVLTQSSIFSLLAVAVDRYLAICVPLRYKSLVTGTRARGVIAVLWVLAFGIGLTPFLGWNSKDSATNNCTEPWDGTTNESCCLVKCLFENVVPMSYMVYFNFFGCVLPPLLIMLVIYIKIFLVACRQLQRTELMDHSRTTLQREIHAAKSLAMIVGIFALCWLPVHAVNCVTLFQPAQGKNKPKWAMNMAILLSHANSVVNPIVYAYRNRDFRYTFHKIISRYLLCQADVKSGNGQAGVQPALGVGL
In short: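 CHO cells stably expressing hA2B; crude membranes from a single high-speed spin, resuspended in 50 mM Tris/HCl pH 7.4 and used fresh. Incubated 20 min with about 150,000 cpm [α-32P]ATP in a mixture without EDTA and NaCl. IC50 for inhibition of NECA-stimulated cyclase obtained by Hill equation fit.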

Adenosine receptor A1 = biological target: T3, Adenosine receptor A1 (Homo sapiens, UniProt P30542); experiment: Displacement of [3H]CCPA from human A1 adenosine receptor expressed in CHO cell membranes; details: for pKi: read-out: Ki
T3 sequence (P30542 whole entry): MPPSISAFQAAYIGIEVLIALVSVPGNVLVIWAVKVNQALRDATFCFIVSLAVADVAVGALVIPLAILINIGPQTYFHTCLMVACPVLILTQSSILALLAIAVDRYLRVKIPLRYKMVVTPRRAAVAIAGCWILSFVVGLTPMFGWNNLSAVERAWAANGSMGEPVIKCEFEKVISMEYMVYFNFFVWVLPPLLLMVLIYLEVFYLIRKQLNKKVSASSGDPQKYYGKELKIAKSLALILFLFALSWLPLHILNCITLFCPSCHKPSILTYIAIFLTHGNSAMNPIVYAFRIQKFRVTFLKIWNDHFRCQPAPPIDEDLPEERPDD
In short: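 Membranes from stably transfected CHO cells (1,000 x g spin to clear nuclei and debris, then 100,000 x g pellet), resuspended in binding buffer and frozen. Competition against 1 nM [3H]CCPA; nonspecific binding defined with 1 mM theophylline. Ki calculated from competition curves.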

Sequence of Adenosine receptor A2a (P29274 whole entry): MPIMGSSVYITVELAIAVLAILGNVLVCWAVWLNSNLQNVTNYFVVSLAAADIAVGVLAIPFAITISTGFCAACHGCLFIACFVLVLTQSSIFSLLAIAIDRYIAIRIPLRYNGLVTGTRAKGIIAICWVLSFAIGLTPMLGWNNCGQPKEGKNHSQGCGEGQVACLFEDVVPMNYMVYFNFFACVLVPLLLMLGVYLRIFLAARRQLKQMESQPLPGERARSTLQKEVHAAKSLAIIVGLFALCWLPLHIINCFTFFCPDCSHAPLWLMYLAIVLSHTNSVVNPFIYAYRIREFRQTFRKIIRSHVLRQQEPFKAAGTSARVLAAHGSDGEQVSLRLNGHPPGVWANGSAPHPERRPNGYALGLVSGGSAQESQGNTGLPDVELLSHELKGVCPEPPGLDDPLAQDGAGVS

Row | Structure (SMILES) | Ratio Ki (Homo sapiens [1]) | pKi (Adenosine receptor A3) | pKi (Adenosine receptor A2a) | Ratio Ki (Homo sapiens [2]) | pIC50 (Adenosine receptor A2b) | pKi (Adenosine receptor A1) | Ki (Adenosine receptor A1; cho)
1 | Fc1ccc(CNc2nc(NC3CCCCC3)nc3nc(-c4ccco4)nn23)cc1 | > 893 | 5.89 | 6.95 | 11.6 | < 4.52 | < 4.00 | –
2 | CC(C)Nc1nc(NC(=O)c2ccccc2)n2nc(-c3ccco3)nc2n1 | 11.3 | 4.87 | 5.67 | 6.23 | < 4.52 | 4.61 | –
3 | c1ccc(CNc2nc(NCc3ccccc3)n3nc(-c4ccco4)nc3n2)cc1 | 38.4 | 7.43 | 7.69 | 1.81 | 4.93 | 6.11 | –
4 | CNc1nc(NC(=O)Nc2ccccc2)n2nc(-c3ccco3)nc2n1 | 38.6 | 6.24 | 7.00 | 5.74 | < 4.52 | 5.41 | –
5 | O=C(Cc1ccccc1)Nc1nc(NCc2ccccc2)nc2nc(-c3ccco3)nn12 | 125 | 7.34 | 8.27 | 8.44 | 5.12 | 6.17 | –
6 | CC(C)Nc1nc(N)n2nc(-c3ccco3)nc2n1 | 66.5 | 6.25 | 7.19 | 8.76 | < 4.52 | 5.37 | –
7 | Fc1ccc(CNc2nc(NCc3ccccc3)nc3nc(-c4ccco4)nn23)cc1 | 68.3 | 7.12 | 7.66 | 3.45 | < 4.52 | 5.83 | –
8 | c1ccc(Oc2nc(NC3CCCCC3)n3nc(-c4ccco4)nc3n2)cc1 | 6.7 | 6.53 | 6.95 | 2.6 | < 4.52 | 6.12 | –
9 | CC(C)Nc1nc(NC2CCCCC2)n2nc(-c3ccco3)nc2n1 | 2.02 | 6.98 | 6.40 | 0.26 | < 4.52 | 6.10 | –
10 | CNc1nc(NCc2ccccc2)n2nc(-c3ccco3)nc2n1 | 16 | 6.56 | 6.76 | 1.59 | < 4.52 | 5.56 | –
11 | CNc1nc(NC(=O)Cc2ccccc2)n2nc(-c3ccco3)nc2n1 | 29.9 | 5.78 | 6.52 | 5.57 | < 4.52 | 5.05 | –
12 | c1ccc(CNc2nc(NC3CCCCC3)nc3nc(-c4ccco4)nn23)cc1 | – | – | – | – | – | – | ND(Insoluble)
13 | c1ccc(CNc2nc(Oc3ccccc3)nc3nc(-c4ccco4)nn23)cc1 | > 178 | 6.43 | 6.25 | 0.67 | < 4.52 | < 4.00 | –
14 | CC(C)Nc1nc(NC(=O)Nc2ccccc2)n2nc(-c3ccco3)nc2n1 | 13.6 | 6.77 | 7.06 | 1.96 | < 4.52 | 5.93 | –
15 | CNc1nc(N)n2nc(-c3ccco3)nc2n1 | 52.1 | 5.81 | 7.31 | 31.6 | < 4.52 | 5.59 | –
16 | CNc1nc(NC2CCCCC2)n2nc(-c3ccco3)nc2n1 | 2.52 | 6.04 | 6.84 | 6.33 | < 4.52 | 6.44 | –
17 | CC(C)Nc1nc(NC(=O)Cc2ccccc2)n2nc(-c3ccco3)nc2n1 | 18.2 | 6.59 | 6.41 | 0.65 | < 4.52 | 5.15 | –
18 | c1ccc(CNc2nc(NC3CCCCC3)n3nc(-c4ccco4)nc3n2)cc1 | 4.2 | 6.34 | 7.82 | 29.9 | < 4.52 | 7.19 | –
19 | Fc1ccc(CNc2nc(Oc3ccccc3)nc3nc(-c4ccco4)nn23)cc1 | > 110 | < 4.00 | 6.04 | > 110 | < 4.52 | < 4.00 | –
20 | O=C(Nc1nc(NC2CCCCC2)nc2nc(-c3ccco3)nn12)c1ccccc1 | 7.41 | 5.07 | 5.99 | 8.33 | < 4.52 | 5.12 | –

More lines, in order of rising pKi (Adenosine receptor A3), values ahead:

Row | Ratio Ki (Homo sapiens [1]) | pKi (Adenosine receptor A3) | pKi (Adenosine receptor A2a) | Ratio Ki (Homo sapiens [2]) | pIC50 (Adenosine receptor A2b) | pKi (Adenosine receptor A1) | Ki (Adenosine receptor A1; cho) | Structure (SMILES)
21 | 54.1 | 5.03 | 6.71 | 47.6 | < 4.52 | 4.98 | – | CNc1nc(NC(=O)c2ccccc2)n2nc(-c3ccco3)nc2n1
22 | 13.1 | 6.25 | 6.63 | 2.37 | < 4.52 | 5.51 | – | CNc1nc(NCc2ccc(F)cc2)n2nc(-c3ccco3)nc2n1
23 | 38.8 | 6.43 | 8.45 | 104 | 4.87 | 6.86 | – | Nc1nc(NC2CCCCC2)nc2nc(-c3ccco3)nn12
24 | 120 | 6.46 | 8.10 | 44.3 | < 4.52 | 6.02 | – | O=C(Nc1ccccc1)Nc1nc(NC2CCCCC2)nc2nc(-c3ccco3)nn12
25 | 42.8 | 6.54 | 7.63 | 12.1 | < 4.52 | 6.00 | – | O=C(Cc1ccccc1)Nc1nc(NC2CCCCC2)nc2nc(-c3ccco3)nn12
26 | 15.2 | 6.60 | 7.02 | 2.63 | < 4.52 | 5.84 | – | O=C(Nc1nc(NCc2ccccc2)nc2nc(-c3ccco3)nn12)c1ccccc1
27 | 1.73 | 6.89 | 6.75 | 0.73 | < 4.52 | 6.51 | – | c1coc(-c2nc3nc(NC4CCCCC4)nc(NC4CCCCC4)n3n2)c1
28 | > 2290 | 6.91 | 7.36 | 2.82 | < 4.52 | < 4.00 | – | Fc1ccc(CNc2nc(NCc3ccc(F)cc3)n3nc(-c4ccco4)nc3n2)cc1
29 | > 253 | 6.94 | 6.40 | 0.29 | < 4.52 | < 4.00 | – | CC(C)Nc1nc(NCc2ccccc2)n2nc(-c3ccco3)nc2n1
30 | 85.2 | 7.51 | 8.95 | 27.7 | 5.65 | 7.02 | – | Nc1nc(NCc2ccccc2)nc2nc(-c3ccco3)nn12
31 | 216 | 7.53 | 8.84 | 20.6 | 5.36 | 6.51 | – | O=C(Nc1ccccc1)Nc1nc(NCc2ccccc2)nc2nc(-c3ccco3)nn12
